The test system of one data set is HEK293. Put plainly: Cytotoxicity against HEK293 cells assessed as reduction in cell viability by CMFDA dye based fluorescence assay. Particulars: human. In a few lines: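 Viability of HEK293/NF-κB-luc cells was tracked with 2.5 μM CMFDA loaded 1 h before seeding at 10^4 cells/well. After overnight incubation, samples were added with 20 ng/mL TNF-α for 5 h. Fluorescence was read after lysis. Duplicate wells, three independent experiments.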

The nature of data set [1]: Inhibition of TNFalpha stimulated NF-kappaB (unknown origin) expressed in HEK293 cells after 5 hrs by luciferase reporter gene based luminescence assay. Type of data set: cell-based. Particulars: Homo sapiens, HEK293, 5 h. In a few lines:
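HEK293/NF-κB-luc cells loaded 1 h with 2.5 μM CMFDA, seeded at 10^4 cells/well and incubated overnight. Samples were added, with TNF-α stimulation at 20 ng/mL for 5 h. After lysis, fluorescence was read, then luciferase luminescence. Luminescence was normalized to each well's fluorescence and IC50 derived. Duplicate wells, three independent experiments.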

For orientation: IC50 means the concentration that gives 50% inhibition. Regarding `COC(=O)c1nccc2c1[nH]c1ccccc12`, the Activity entry in the data set on HEK293 is listed as “Non-Toxic”. This molecule also yielded an IC50 in data set [1] of more than 50 µM.
In the case of `O=c1cc(-c2ccc(Br)cc2)oc2ccccc12`, the Activity entry with HEK293 was “Non-Toxic”.
Turning to `C/C=C1/COC(=O)[C@@H]2[C@H]1C[C@@H]1NCCc3c1n2c1ccccc31`, in the data set on HEK293, the Activity entry is given as “Non-Toxic”. For the same molecule, the half-maximal inhibitory concentration (IC50) in data set [1] is 9.4 µM.
`COC(=O)[C@@H]1C[C@@]23CCCN4CC[C@@]5(c6ccccc6N(C)[C@]15CC2)[C@@H]43`: the Activity entry in the data set with HEK293 is “Non-Toxic”. In data set [1], the IC50 was 8.8 µM.
On to `C/C=C1/C[N@+]2(C)C3Cc4c([nH]c5ccc(O)cc45)[C@@H]2C[C@H]1[C@@H]3CO`, for which, in the data set on HEK293, the Activity result is reported as “Non-Toxic”. The same molecule yielded an IC50 in data set [1] of more than 50 µM.
`C[C@H]1NCCc2c1cc1c([nH]c3ccccc31)c2CO`: the Activity result with HEK293 is on record as “Non-Toxic”. This molecule also had an IC50 in data set [1] of more than 50 µM.
For `C=C1C(=O)O[C@@H]2C3O[C@]3(C)CC/C=C(\C)CC[C@@H]12` (stereo partly drawn) the same measures were “Non-Toxic” and 0.4 µM.

(Values after ChEMBL document CHEMBL4145556, “Carbazole-, Aspidofractinine-, and Aspidocarpamine-Type Alkaloids from Pleiocarpa pycnantha” (J Nat Prod, 2018).)
